Consider one protein from ChEMBL document CHEMBL2157866, “Virtual screening and computational optimization for the discovery of covalent prolyl oligopeptidase inhibitors with activity in human cells” (J Med Chem, 2012).

Substrate in data set [1]: Cc1cc(=O)oc2cc(NC(=O)[C@@H]3CCCN3C(=O)CNC(=O)OCc3ccccc3)ccc12
The experiment in a line: Activity of POP in human LN18 cell extracts incubated for 30 mins by fluorimetric assay. A digest of the protocol: (§1)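 Confluent cell monolayers lysed in PBS with 0.1% Triton X-100. Increasing Z-Gly-Pro-AMC concentrations added; fluorescence increase (ex/em 360/460 nm) recorded for 30 min at 37 °C. KM read graphically from a double-reciprocal Michaelis–Menten plot.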

Substrate in data set [2]: Cc1cc(=O)oc2cc(NC(=O)[C@@H]3CCCN3C(=O)CNC(=O)OCc3ccccc3)ccc12
The experiment in a line: Activity of POP in human LN229 cell extracts incubated for 30 mins by fluorimetric assay. A digest of the protocol:
as §1

Substrate in data set [3]: Cc1cc(=O)oc2cc(NC(=O)[C@@H]3CCCN3C(=O)CNC(=O)OCc3ccccc3)ccc12
The experiment in a line: Activity of POP in human LNZ308 cell extracts incubated for 30 mins by fluorimetric assay. A digest of the protocol:
as §1

Substrate in data set [4]: Cc1cc(=O)oc2cc(NC(=O)[C@@H]3CCCN3C(=O)CNC(=O)OCc3ccccc3)ccc12
Put plainly: Activity of POP in human HCEC cell extracts incubated for 30 mins by fluorimetric assay. A digest of the protocol: as §1

Substrate in data set [5]: Cc1cc(=O)oc2cc(NC(=O)[C@@H]3CCCN3C(=O)CNC(=O)OCc3ccccc3)ccc12
Put plainly: Activity of human recombinant POP incubated for 30 mins by fluorimetric assay. In a few lines:
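Recombinant human POP/PREP stock diluted in PBS containing 1 mg/mL BSA. Increasing Z-Gly-Pro-AMC concentrations added; fluorescence (ex/em 360/460 nm) followed for 30 min at 37 °C. KM determined graphically from a double-reciprocal Michaelis–Menten plot.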

B1: Prolyl endopeptidase (Homo sapiens), P48147 (protein)
chain: MLSLQYPDVYRDETAVQDYHGHKICDPYAWLEDPDSEQTKAFVEAQNKITVPFLEQCPIRGLYKERMTELYDYPKYSCHFKKGKRYFYFYNTGLQNQRVLYVQDSLEGEARVFLDPNILSDDGTVALRGYAFSEDGEYFAYGLSASGSDWVTIKFMKVDGAKELPDVLERVKFSCMAWTHDGKGMFYNSYPQQDGKSDGTETSTNLHQKLYYHVLGTDQSEDILCAEFPDEPKWMGGAELSDDGRYVLLSIREGCDPVNRLWYCDLQQESSGIAGILKWVKLIDNFEGEYDYVTNEGTVFTFKTNRQSPNYRVINIDFRDPEESKWKVLVPEHEKDVLEWIACVRSNFLVLCYLHDVKNILQLHDLTTGALLKTFPLDVGSIVGYSGQKKDTEIFYQFTSFLSPGIIYHCDLTKEELEPRVFREVTVKGIDASDYQTVQIFYPSKDGTKIPMFIVHKKGIKLDGSHPAFLYGYGGFNISITPNYSVSRLIFVRHMGGILAVANIRGGGEYGETWHKGGILANKQNCFDDFQCAAEYLIKEGYTSPKRLTINGGSNGGLLVAACANQRPDLFGCVIAQVGVMDMLKFHKYTIGHAWTTDYGCSDSKQHFEWLVKYSPLHNVKLPEADDIQYPSMLLLTADHDDRVVPLHSLKFIATLQYIVGRSRKQSNPLLIHVDTKAGHGAGKPTAKVIEEVSDMFAFIARCLNVDWIP
In general, Km refers to the concentration of substrate that gives half-maximal velocity. Consider B1, for which the Km in data set [1] turned out to be 8.5 µM; in data set [2] it was 6.7 µM; in data set [3] it was 8.1 µM; in data set [4], 7 µM; in data set [5], 8.5 µM.
